From ChEMBL document CHEMBL1151714 (J Med Chem, 2008)
Activity calls are given as the source filed them. No cut-off for these calls is given here.

Legend:
[1] = biological target: Baculoviral IAP repeat-containing protein 3 (Homo sapiens, UniProt Q13489); assay: Displacement of fluorescently tagged SM5F from human cIAP-2 BIR3 expressed in Escherichia coli BL21 cells by fluorescence polarization assay
[2] = tested on: MDA-MB-231; assay: cells; conditions: Homo sapiens, MDA-MB-231, 96 h
[3] = tested on: MDA-MB-231; assay: Reversal of human XIAP BIR3-mediated suppression of cytochrome c-induced caspase-3/-7 activity in human MDA-MB-231 cell lysate by cell free functional assay
Method in brief: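 Caspase-3/-7 in cell lysates was activated by adding cytochrome c and dATP. Recombinant XIAP BIR3 protein at 0.5 μM was used to suppress activation, and recovery of caspase-3/-7 activity was measured across compound doses. Activity was read at the 30-minute time point and expressed relative to maximum activation.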

[4] = tested on: MDA-MB-231; assay: Induction of cIAP1 degradation in human MDA-MB-231 cells at 10 nM after 24 hrs by Western blotting; format: functional, cell-based
Method in brief: (§1)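 MDA-MB-231 cells were exposed to a range of concentrations for 24 hours. Whole-cell levels of cIAP-1, cleaved PARP and cleaved caspase-3 were then probed by Western blot.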

[5] = tested on: MDA-MB-231; assay: Induction of PARP cleavage in human MDA-MB-231 cells at 100 nM after 24 hrs by Western blotting; format: functional, cell-based; method in brief: as §1
[6] = tested on: MDA-MB-231; assay: Induction of caspase 3 processing in human MDA-MB-231 cells at 100 nM after 24 hrs by Western blotting; format: functional, cell-based; method in brief: as §1
[7] = tested on: Rattus norvegicus; assay: Cmax in Sprague-Dawley rat at 30 mg/kg, po; format: ADME, organism-based; parameters: dose 30 mg/kg, route oral; conditions: in vivo
[8] = tested on: Rattus norvegicus; assay: Half life in Sprague-Dawley rat at 30 mg/kg, po; format: ADME, organism-based; parameters: dose 30 mg/kg, route oral; conditions: in vivo
Method in brief: (§2)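 Rat pharmacokinetics after a single oral dose. Compounds were given at 25 or 30 mg/kg. Cmax, elimination half-life and AUC(0-∞) were determined, and oral bioavailability was calculated. Values are reported as mean ± deviation.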

[9] = tested on: Rattus norvegicus; assay: AUC (0 to infinity) in Sprague-Dawley rat at 30 mg/kg, po; format: ADME, organism-based, Plasma; parameters: dose 30 mg/kg, route oral, time infinity; conditions: in vivo
Method in brief: (§3)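 Rats were given a single oral dose of 25 or 30 mg/kg. Maximum plasma concentration (Cmax), elimination half-life and AUC(0-∞) were derived. Oral bioavailability was also reported.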

[10] = tested on: Rattus norvegicus; assay: Bioavailability in Sprague-Dawley rat at 30 mg/kg, po; format: ADME, organism-based; conditions: in vivo; method in brief: as §2
[11] = tested on: Rattus norvegicus; assay: Cmax in Sprague-Dawley rat at 25 mg/kg, po; format: ADME, organism-based; parameters: dose 25 mg/kg, route oral; conditions: in vivo
[12] = tested on: Rattus norvegicus; assay: Half life in Sprague-Dawley rat at 25 mg/kg, po; format: ADME, organism-based; parameters: dose 25 mg/kg, route oral; conditions: in vivo; method in brief: as §2
[13] = tested on: Rattus norvegicus; assay: AUC (0 to infinity) in Sprague-Dawley rat at 25 mg/kg, po; format: ADME, organism-based, Plasma; parameters: time infinity, dose 25 mg/kg, route oral; conditions: in vivo; method in brief: as §3
[14] = tested on: Rattus norvegicus; assay: Bioavailability in Sprague-Dawley rat at 25 mg/kg, po; format: ADME, organism-based; conditions: in vivo; method in brief: as §2

Chain of Baculoviral IAP repeat-containing protein 3 (Q13489 whole entry): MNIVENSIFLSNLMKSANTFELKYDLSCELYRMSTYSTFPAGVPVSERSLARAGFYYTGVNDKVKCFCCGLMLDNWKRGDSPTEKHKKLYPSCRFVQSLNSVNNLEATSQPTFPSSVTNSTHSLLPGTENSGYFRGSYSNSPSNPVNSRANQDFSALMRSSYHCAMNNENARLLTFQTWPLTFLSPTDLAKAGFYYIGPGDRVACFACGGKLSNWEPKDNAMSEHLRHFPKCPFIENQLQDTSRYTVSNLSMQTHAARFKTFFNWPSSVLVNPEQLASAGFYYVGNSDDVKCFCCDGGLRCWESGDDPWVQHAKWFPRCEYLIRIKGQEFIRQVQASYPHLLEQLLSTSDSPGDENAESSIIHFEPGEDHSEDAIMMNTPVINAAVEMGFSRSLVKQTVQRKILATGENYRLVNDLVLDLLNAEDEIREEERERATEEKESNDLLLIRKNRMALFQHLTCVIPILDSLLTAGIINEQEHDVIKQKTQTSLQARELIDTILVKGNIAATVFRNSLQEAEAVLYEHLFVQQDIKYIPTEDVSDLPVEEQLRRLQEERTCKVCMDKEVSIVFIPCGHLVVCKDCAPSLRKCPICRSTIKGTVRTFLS

## CN[C@@H](C)C(=O)N[C@H]1CN(Cc2ccccc2)CC[C@H]2CC[C@@H](C(=O)NC(c3ccccc3)c3ccccc3)N2C1=O
[1]
  Ki: 9.8 nM

## CN[C@@H](C)C(=O)N[C@H]1CNCC[C@H]2CC[C@@H](C(=O)NC(c3ccccc3)c3ccccc3)N2C1=O
[1]
  Ki: 4.6 nM
[2]
  IC50: 890 nM

## CN[C@@H](C)C(=O)N[C@H]1CN(C(=O)Cc2ccccc2)CC[C@H]2CC[C@@H](C(=O)NC(c3ccccc3)c3ccccc3)N2C1=O.Cl
[3]
  Activity: Dose-dependent effect
[4]
  Activity: Active
[5]
  Activity: Active
[6]
  Activity: Active
[7]
  Cmax: 532 nM
[8]
  t1/2: 4.7 h
[9]
  AUC: 1985 µg/L
[10]
  F: 24%

## CN[C@@H](C)C(=O)N[C@H]1CN(C)CC[C@H]2CC[C@@H](C(=O)NC(c3ccccc3)c3ccccc3)N2C1=O
[1]
  Ki: 17.5 nM

## CN[C@@H](C)C(=O)N[C@H]1CCCC[C@H]2CC[C@@H](C(=O)NC(c3ccccc3)c3ccccc3)N2C1=O.Cl
[11]
  Cmax: 545 nM
[12]
  t1/2: 1.7 h
[13]
  AUC: 482 µg/L
[14]
  F: 14%
